Test [1] concerns Moraxella catarrhalis. The experiment in a line: Antibacterial activity against beta-lactamase producing Moraxella catarrhalis isolate 5 at 10 ug/disc after overnight incubation by disc diffusion assay. Type of test: functional. The method in brief: (§1)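 Isolates were held at −80 °C. Five colonies were suspended in Mueller-Hinton broth to a 0.5 McFarland density and swabbed onto MH agar. Discs carried 10 μg compound, applied in methanol and dried at room temperature. Plates were incubated overnight at 37 °C, and the zone of inhibition was measured in mm from the disc edge. Controls were methanol-only and penicillin discs. Run blinded, in triplicate.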

The test system of test [2] is Staphylococcus aureus. Briefly: Antibacterial activity against non-beta-lactamase producing Staphylococcus aureus ATCC 25923 after 48 hrs by microdilution broth method. Type of test: functional, organism-based. In a few lines: (§2)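 Broth microdilution followed CLSI guidelines. Compound was dissolved in 95% ethanol, diluted at least 10-fold into Mueller-Hinton broth, then serially two-fold diluted from 500 to 15.6 μg/mL. Actively growing culture was added at 5 × 10^5 cells/mL. Plates ran 48 h at 37 °C, scored for visible growth at 24 and 48 h. MIC was the lowest concentration without growth. For MBC, 10 μL from each clear well was plated on MH agar. Controls were ethanol and penicillin. Triplicate.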

Test [3] has as its system Moraxella catarrhalis. The experiment in a line: Antibacterial activity against beta-lactamase producing Moraxella catarrhalis isolate 4 at 500 ug/ml after overnight incubation by disc diffusion assay. Type of test: functional, organism-based.
Test [4] has as its system Moraxella catarrhalis. The experiment in a line: Antibacterial activity against beta-lactamase producing Moraxella catarrhalis isolate 3 at 500 ug/ml after overnight incubation by disc diffusion assay. The class given is functional, organism-based.
The subject of test [5] is Moraxella catarrhalis. Briefly: Antibacterial activity against beta-lactamase producing Moraxella catarrhalis isolate 4 at 10 ug/disc after overnight incubation by disc diffusion assay. The class given is functional. The method in brief: as §1
The test system of test [6] is Pseudomonas aeruginosa. Briefly: Antibacterial activity against non-beta-lactamase producing Pseudomonas aeruginosa ATCC 27853 at 10 ug/disc after overnight incubation by disc diffusion assay. Type of test: functional, organism-based. In a few lines: as §1
Test [7] has as its system Mycobacterium tuberculosis. The experiment in a line: Antimycobacterial activity against wild type Mycobacterium tuberculosis H37Rv at 200 ug/ml by Alamar blue assay. Type of test: functional, organism-based.
Test [8] has as its system Staphylococcus aureus. Briefly: Antibacterial activity against non-beta-lactamase producing Staphylococcus aureus ATCC 25923 at 10 ug/disc after overnight incubation by disc diffusion assay. The class given is functional, organism-based. The method in brief:
as §1

In test [9] the test system is Moraxella catarrhalis. Briefly: Antibacterial activity against beta-lactamase producing Moraxella catarrhalis isolate 6 at 500 ug/ml after overnight incubation by disc diffusion assay. The class given is functional, organism-based.
Test [10] concerns Escherichia coli. Briefly: Antibacterial activity against non-beta-lactamase producing Escherichia coli ATCC 25922 at 10 ug/disc after overnight incubation by disc diffusion assay. The class given is functional, organism-based. The method in brief:
as §1

Test [11] relates to Escherichia coli. The experiment in a line: Antibacterial activity against non-beta-lactamase producing Escherichia coli ATCC 25922 after 48 hrs by microdilution broth method. The class given is functional, organism-based. In a few lines:
as §2

The subject of test [12] is Moraxella catarrhalis. Briefly: Antibacterial activity against beta-lactamase producing Moraxella catarrhalis isolate 2 at 500 ug/ml after overnight incubation by disc diffusion assay. Type of test: functional, organism-based.
The subject of test [13] is Moraxella catarrhalis. The experiment in a line: Antibacterial activity against beta-lactamase producing Moraxella catarrhalis isolate 5 at 500 ug/ml after overnight incubation by disc diffusion assay. The class given is functional, organism-based.
The subject of test [14] is Enterococcus faecalis. The experiment in a line: Antibacterial activity against non-beta-lactamase producing Enterococcus faecalis ATCC 29212 at 10 ug/disc after overnight incubation by disc diffusion assay. Type of test: functional, organism-based. The method in brief:
as §1

The subject of test [15] is Moraxella catarrhalis. The experiment in a line: Antibacterial activity against beta-lactamase producing Moraxella catarrhalis isolate 1 at 10 ug/disc after overnight incubation by disc diffusion assay. The class given is functional. In a few lines:
as §1

Test [16] deals with Moraxella catarrhalis. Briefly: Antibacterial activity against beta-lactamase producing Moraxella catarrhalis isolate 3 at 10 ug/disc after overnight incubation by disc diffusion assay. The class given is functional. In a few lines:
as §1

The subject of test [17] is Enterococcus faecalis. The experiment in a line: Antibacterial activity against non-beta-lactamase producing Enterococcus faecalis ATCC 29212 after 48 hrs by microdilution broth method. The class given is functional, organism-based. In a few lines: as §2
Test [18] deals with Moraxella catarrhalis. The experiment in a line: Antibacterial activity against beta-lactamase producing Moraxella catarrhalis isolate 2 at 10 ug/disc after overnight incubation by disc diffusion assay. Type of test: functional. In a few lines:
as §1

The subject of test [19] is Pseudomonas aeruginosa. The experiment in a line: Antibacterial activity against non-beta-lactamase producing Pseudomonas aeruginosa ATCC 27853 after 48 hrs by microdilution broth method. The class given is functional, organism-based. The method in brief: as §2
The subject of test [20] is Moraxella catarrhalis. Briefly: Antibacterial activity against beta-lactamase producing Moraxella catarrhalis isolate 1 at 10 ug/disc after overnight incubation by disc diffusion assay in presence of 1 mol equiv of glutathione. The class given is functional.
For test [21], the system named is Moraxella catarrhalis. Briefly: Antibacterial activity against beta-lactamase producing Moraxella catarrhalis isolate 3 at 10 ug/disc after overnight incubation by disc diffusion assay in presence of 1 mol equiv of glutathione. Type of test: functional.
The subject of test [22] is Moraxella catarrhalis. Briefly: Antibacterial activity against beta-lactamase producing Moraxella catarrhalis isolate 4 at 10 ug/disc after overnight incubation by disc diffusion assay in presence of 1 mol equiv of glutathione. The class given is functional.
Test [23] concerns Moraxella catarrhalis. The experiment in a line: Antibacterial activity against beta-lactamase producing Moraxella catarrhalis isolate 2 at 10 ug/disc after overnight incubation by disc diffusion assay in presence of 1 mol equiv of glutathione. Type of test: functional.
In test [24] the test system is Moraxella catarrhalis. Briefly: Antibacterial activity against beta-lactamase producing Moraxella catarrhalis isolate 5 at 10 ug/disc after overnight incubation by disc diffusion assay in presence of 1 mol equiv of glutathione. Type of test: functional.

Activity calls are given as the source filed them. No cut-off for these calls is given here.

In the case of `O=C1CC(Sc2ccccc2)N1` (racemic), the “inhibition zone (IZ)” value in test [1], in test [5], in test [15], in [16] and in [18] was “inactive” throughout. Besides, the outcome in test [2], in test [6], in [8], in [10], in [11] and in [14] was inactive. Besides, the outcome in [17] and in test [19] was inactive. Besides, the “antibacterial activity (active/not active)” value in test [3], in test [4], in test [9], in test [12] and in test [13] was “inactive” throughout. In addition, in [7], the “antimycobacterial activity (active/not active)” value was “inactive”.
For the molecule `O=C1CC(Sc2cccs2)N1S(=O)(=O)O` (racemic), the “inhibition zone (IZ)” value in test [1], in [5], in test [15], in test [16] and in test [18] was “inactive” in each case. Also, the outcome in test [2], in [6], in [8], in [10], in test [11] and in [14] was inactive. For the same molecule, the result in test [17] and in test [19] was inactive. Further, the “antibacterial activity (active/not active)” value in [3], in [4], in test [9], in [12] and in test [13] was “Active” in each case. In addition, the “antimycobacterial activity (active/not active)” value in [7] is “Active”.
For `CCOC(=O)CN1C(=O)C(OC)C1C(CC)(CC)SSC(C=O)(CC)CC` (racemic), the figures for the zone of inhibition at 10 µg/disc in test [1] (read-out: IZ) and in test [15] (read-out: IZ) were 3 mm and 20 mm, respectively. The result in test [2], in test [6], in [8], in test [10], in test [11] and in [14] was inactive. The outcome in test [17] and in test [19] was inactive. In addition, the “antibacterial activity (active/not active)” value in test [3], in test [4], in test [9], in test [12] and in [13] was “Active” each time. The “inhibition zone (IZ)” value in test [5], in [16] and in test [18] was “inactive” throughout. In [7], the “antimycobacterial activity (active/not active)” value was “Active”.
Consider `Nc1ccc(SC2CC(=O)N2)cc1` (racemic), for which the result in test [2], in test [6], in [8], in [10], in [11] and in test [14] was inactive. Further, the result in [17] and in test [19] was inactive. The “antibacterial activity (active/not active)” value in test [3], in test [4], in test [9], in [12] and in test [13] was “Active” throughout. For the same molecule, the “antimycobacterial activity (active/not active)” value in test [7] is “Active”.
Regarding `O=C1CC(SCCCO)N1` (racemic), the result in test [2], in test [6], in [8], in test [10], in [11] and in test [14] was inactive. For the same molecule, the result in test [17] and in [19] was inactive. Also, the “antibacterial activity (active/not active)” value in [3], in test [4], in [9], in test [12] and in [13] was “inactive” throughout. The “antimycobacterial activity (active/not active)” value in test [7] was “inactive”.
As for `CCC(CC)(CO)SC1CC(=O)N1` (stereo unspecified), the outcome in test [2], in test [6], in test [8], in test [10], in test [11] and in [14] was inactive. For the same molecule, the result in test [17] and in test [19] was inactive. In addition, the “inhibition zone (IZ)” value in test [20], in test [21], in test [22], in test [23] and in test [24] was “inactive” in each case.
For `CCOC(=O)CN1C(=O)C(OC)C1C(C)(C)SSC` (racemic), the “inhibition zone (IZ)” value in test [1], in test [5], in [15], in test [16] and in test [18] was “inactive” each time. The outcome in test [2], in test [6], in [8], in [10], in test [11] and in [14] was inactive. The outcome in [17] and in [19] was inactive. In addition, the “antibacterial activity (active/not active)” value in [3], in test [4], in [9], in [12] and in test [13] was “Active” throughout. Besides, the “antimycobacterial activity (active/not active)” value in test [7] is “Active”.
As for `CCOC(=O)CN1C(=O)C(OC)C1C(S)(CC)CC` (racemic), the result in [2], in test [6], in test [8], in test [10], in [11] and in [14] was inactive. The outcome in [17] and in test [19] was inactive. Moreover, the “antibacterial activity (active/not active)” value in test [3], in test [4], in test [9], in [12] and in test [13] was “inactive” in each case. In addition, the “antimycobacterial activity (active/not active)” value in test [7] is “inactive”.

Values taken from ChEMBL document CHEMBL1914320, “C4-alkylthiols with activity against Moraxella catarrhalis and Mycobacterium tuberculosis” (Bioorg Med Chem, 2011).
